Results taken from ChEMBL document CHEMBL1123289, “Structure-activity relationships of dopaminergic 5-hydroxy-2-aminotetralin derivatives with functionalized N-alkyl substituents” (J Med Chem, 1986).

Experiments:
[1] = target: T1, Dopamine receptor (Rattus norvegicus) (UniProt P25115+P19020+P30729+P18901+P61169); assay: Evaluation for contralateral turning in 6-hydroxy-dopamine-lesioned rats administered intraperitoneally at the dose 1 mg/kg Maximum intensity (turnings/min); assay type: functional, organism-based; set-up: dose 1 mg/kg
In short: (§1)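 Rats carrying a unilateral lesion of the nigrostriatal pathway were scored for induced turning toward the side contralateral to the lesion, using an Ungerstedt-type rotation procedure.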

[2] = Dopamine receptor binding affinity by displacing the radioligand [3H]spiroperidol from dopamine receptor.; set-up: species or system Bos taurus
In short: (§2)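 Radioligand displacement was run on membrane fractions from calf caudate nucleus, with [3H]DA or [3H]spiroperidol as the labelled ligand.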

[3] = Dopamine receptor binding affinity by displacing the radioligand [3H]-dopamine from dopamine receptor.; set-up: species or system Bos taurus; in short: as §2
[4] = target: T1, Dopamine receptor (Rattus norvegicus); assay: Evaluation for contralateral turning in 6-hydroxy-dopamine-lesioned rats administered intraperitoneally at the dose 1 mg/kg duration; assay type: functional, organism-based; set-up: dose 1 mg/kg; in short: as §1
[5] = target: T1, Dopamine receptor (Rattus norvegicus); assay: Evaluation for contralateral turning in 6-hydroxy-dopamine-lesioned rats administered intraperitoneally at the dose 1 mg/kg total turnings; assay type: functional, organism-based; set-up: dose 1 mg/kg; in short: as §1
Rattus norvegicus = assay: Compound was evaluated for the contralateral turning in 6-hydroxy-dopamine-lesioned rats administered intraperitoneally at the dose 1 mg/kg; assay type: functional; conditions: route intraperitoneal; in short: as §1

Compound	Max intensity [1] [turns min-1]	IC50 [2] [µM]	IC50 [3] [µM]	Duration [4] [h]	Total turnings [5]	Duration (Rattus norvegicus) [h]	Max intensity (Rattus norvegicus) [turns min-1]	Total turnings (Rattus norvegicus)
C=CCCCN(CCC)C1CCc2c(O)cccc2C1 (stereo not drawn)	7.7	0.4	0.048	7	1740	–	–	–
CCCN(CCNS(=O)(=O)N(CC)CC)C1CCc2c(O)cccc2C1 (stereo not drawn)	–	0.22	0.041	–	–	3	7.8	1015
CCCN(CCCC#N)C1CCc2c(O)cccc2C1 (stereo in doubt; 3) [listing 1 of 2 here]	–	0.79	0.035	–	–	–	–	–
CN1C[C@@H](CC#N)C[C@@H]2c3cccc4[nH]cc(c34)C[C@H]21 [DELERGOTRILE]	14.4	0.52	0.265	> 7	2610	–	–	–
CCCN(CCCC#N)C1CCc2c(O)cccc2C1 (stereo in doubt; 3) [listing 2 of 2 here]	10.3	–	–	3	1170	–	–	–
CCCN(CCCS(C)(=O)=O)C1CCc2c(O)cccc2C1 (stereo not drawn)	–	1.86	0.11	–	–	1	5.7	531
CCCN(CCCSC)C1CCc2c(O)cccc2C1 (single isomer, unassigned; (-)) [listing 1 of 2 here]	15.2	–	–	7	3590	–	–	–
CCCN(CCc1ccccc1)C1CCc2c(O)cccc2C1 (stereo not drawn)	8.7	0.18	0.04	6	1520	–	–	–
CCCN(CCCNC(=O)N(CC)CC)C1CCc2c(O)cccc2C1 (stereo not drawn)	–	1.3	0.22	–	–	–	–	–
CN(CCCC#N)C1CCc2c(O)cccc2C1 (stereo not drawn)	–	3.5	0.5	–	< 150	–	–	–
CCCN(CCCO)C1CCc2c(O)cccc2C1 (stereo not drawn)	10.2	1.45	0.185	3	721	–	–	–
CCN(CC)S(=O)(=O)N[C@H]1C[C@@H]2c3cccc4[nH]cc(c34)C[C@H]2N(C)C1 [ETISULERGINE]	–	0.025	0.12	–	–	>7	11.8	3688
CCCN(CCCSC)C1CCc2c(O)cccc2C1 (single isomer, unassigned; (-)) [listing 2 of 2 here]	–	0.23	0.038	–	–	–	–	–
CCCN(CCCCC#N)C1CCc2c(O)cccc2C1 (stereo not drawn)	10.8	1.5	0.091	4	1460	–	–	–
CCCN(CCCNS(=O)(=O)N(C)C)C1CCc2c(O)cccc2C1 (stereo not drawn)	–	0.37	0.1	–	–	4	7.6	857
CCCN(CCCSC)C1CCc2c(O)cccc2C1 (stereo in doubt; 12) [listing 1 of 2 here]	9.8	–	–	7	1980	–	–	–
CCCN(CCC#N)C1CCc2c(O)cccc2C1 (stereo not drawn)	–	7.5	0.13	–	< 150	–	–	–

Compound	Max intensity [1] [turns min-1]	IC50 [2] [µM]	IC50 [3] [µM]	Duration [4] [h]	Total turnings [5]	Duration (Rattus norvegicus) [h]	Max intensity (Rattus norvegicus) [turns min-1]	Total turnings (Rattus norvegicus)
CCCN(CCCC(=O)OC)C1CCc2c(O)cccc2C1 (stereo not drawn)	–	0.91	0.14	–	–	–	–	<150
CCCN(CCCN)C1CCc2c(O)cccc2C1 (stereo not drawn)	–	4.58	2	–	–	–	–	–
CCN(CCCC#N)C1CCc2c(O)cccc2C1 (stereo not drawn)	–	0.92	0.068	–	< 150	–	–	–
CCCN(CCCc1ccccc1)C1CCc2c(O)cccc2C1 (stereo not drawn)	6.6	0.14	0.048	5	656	–	–	–
CCCN(CCCNC(=O)OCC)C1CCc2c(O)cccc2C1 (stereo not drawn)	–	0.525	0.077	–	–	5	10.4	1216
CCCN(CCCSC)C1CCc2c(O)cccc2C1 (stereo in doubt; 12) [listing 2 of 2 here]	–	0.22	0.043	–	–	–	–	–
CCCN(CCCN=[N+]=[N-])C1CCc2c(O)cccc2C1 (stereo not drawn)	6.7	0.53	0.058	7	1860	–	–	–
CCCN(CCCCl)C1CCc2c(O)cccc2C1 (stereo not drawn)	12.5	1.02	0.046	7	2660	–	–	–
CCCN(CCCNC(C)=O)C1CCc2c(O)cccc2C1 (stereo not drawn)	–	1.8	0.19	–	–	4	1.6	159
CCCN(CCC)C1CCc2c(O)cccc2C1 (stereo not drawn) [5-OH-DPAT]	22.7	1.35	0.049	6	2540	–	–	–
CCCN(CCCC#N)C1CCc2c(O)cccc2C1 (stereo in doubt; (-)-3) [listing 1 of 2 here]	–	0.37	0.037	–	–	–	–	–
CCCN(CCCOC)C1CCc2c(O)cccc2C1 (stereo not drawn)	7.4	2.2	0.15	2	347	–	–	–
CCCN(CCCC(=O)NC)C1CCc2c(O)cccc2C1 (stereo not drawn)	–	0.825	0.038	–	–	6	6.4	413
CCCN(CCCC#N)C1CCc2c(O)cccc2C1 (single isomer, unassigned; (+))	–	3.5	0.49	–	–	–	–	–
CCCN1C[C@H](CSC)C[C@@H]2c3cccc4[nH]cc(c34)C[C@H]21 [PERGOLIDE]	9.7	0.145	0.018	> 7	1800	–	–	–
CCCN(CCCC#N)C1CCc2c(O)cccc2C1 (stereo in doubt; (-)-3) [listing 2 of 2 here]	12	–	–	6	3260	–	–	–
